Experimental data as given in PMC7113734 (Antiviral Research, 2016).
Read-outs that look alike come from different tables or passages of the source.

Tests used:
HIV-1 protease = HIV-1 protease (Human immunodeficiency virus type 1 group M subtype B, UniProt P04585); test: HIV-1 protease inhibition assay; type: biochemical
[1] = test system: drug-resistant HIV-1 strains; test: Antiviral activity against drug-resistant HIV-1 strains in MT-4; type: cell-based; conditions: MT-4
[2] = test system: HIV attachment to HeLa-CD4-LTR-β-gal cells; test: Attachment inhibition assay; type: cell-based, HIV-1; conditions: Human immunodeficiency virus 1, read-out: Attachment inhibition EC50 ± SD
MT-4 cells = test: Toxicity to MT-4 cells; type: cell-based; conditions: all assays
hERG = hERG (Homo sapiens, UniProt Q12809); test: Standard hERG test for cardiotoxicity
[3] = test system: clinical HIV-1 subtype B virus 92US723; test: Antiviral activity with added serum proteins in fresh human PBMCs; type: cell-based; conditions: 50% human serum, AAGP or HSA vs medium only
HIVIIIB = test: Cell-to-cell virus transmission assay in CEM-SS cells; type: cell-based, HIV-1
[4] = test system: influenza A virus type H1N1; test: DMID antiviral screening, influenza A; type: cell-based
HIV-1IIIB [5] = test: Antiviral activity with added serum proteins in CEM-SS cells; type: cell-based
HIV-1 integrase = HIV-1 integrase (Human immunodeficiency virus type 1 group M subtype B, UniProt P04585); test: HIV-1 integrase inhibition assay; type: biochemical
HIV strain 92US727 = test: Cell-to-cell virus transmission assay in fresh human PBMCs; type: cell-based, HIV-1
Method in brief: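 HIV-infected fresh human PBMCs treated 3 days with six concentrations of test compound. Passaged every 3 days for three passages at fixed compound concentration; 80% of culture volume replaced with fresh compound-containing medium and uninfected cells. Cell-free supernatants collected on sub-culture days for RT activity and extracellular p24 antigen. TCID50 per passage by endpoint dilution.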

cytochrome P450 enzymes = test: Inhibition of cytochrome P450 enzymes; type: in vitro ADME
in vitro = conditions: human, CC50 (cytotoxic concentration), fresh human PBMCs
[6] = test system: drug resistant clinical HIV isolates; test: Antiviral activity against drug-resistant HIV-1 in PBMCs; type: cell-based; conditions: Human immunodeficiency virus 1, PBMC
[7] = test system: IIIB strain of HIV-1 in CEM-SS cells; test: Combination drug interaction evaluation; type: cell-based
Method in brief: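 CEM-SS cells infected with HIV-1 IIIB; inhibition of cytopathic effect measured for the test compound in two-drug combinations with known anti-HIV agents. Efficacy and toxicity analysed by Prichard–Shipman MacSynergy II. Expected additive inhibition computed from each agent's single-agent dose–response; inhibition above expected at each concentration calculated at 95%, 99% and 99.9% confidence. −99 to −51 μM2% scored antagonistic; <−100 highly antagonistic.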

[8] = test system: HL2/3 cells expressing HIV-1 gp120 and gp41 fusing with HeLa-CD4-LTR-β-gal cells; test: Fusion inhibition assay; type: cell-based; conditions: Human immunodeficiency virus 1, HL2/3, read-out: Fusion inhibition EC50 ± SD
Method in brief: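 HeLa-CD4-LTR-β-Gal cells incubated with test compound for 1 h at 37°C/5% CO2, then co-cultured 48 h with HL2/3 cells. Cells lysed and β-galactosidase expression measured by chemiluminescent Gal-Screen.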

HIV-1IIIB [9] = test: Drug-resistant virus selection by serial dose escalation; type: cell-based; conditions: fourteen passages, CEM-SS cells
Pharmacokinetics in rats = type: in vivo; conditions: male, Sprague-Dawley, rat, plasma, po, 1000 mg/kg
Method in brief: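 Male Sprague-Dawley rats, n = 3 per route. Prodrug given as IV bolus (50 mg/kg, 12.5 mg/mL in 5% DMSO/50% PEG300 in saline) or PO (1000 mg/kg, […] in 2% CMC suspension). Blood sampled over 24 h into sodium fluoride plus citric acid, kept on wet ice <10 min, then centrifuged at 4 °C. Plasma stored at −80 °C; prodrug and active metabolite quantified by UPLC-MS/MS (prodrug LLOQ 0.10 ng/mL).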

wild type HIV-1 RT = wild type HIV-1 RT (Human immunodeficiency virus type 1 group M subtype B, UniProt P04585); test: Biochemical RT inhibition assay

Chain of hERG (Q12809 whole entry): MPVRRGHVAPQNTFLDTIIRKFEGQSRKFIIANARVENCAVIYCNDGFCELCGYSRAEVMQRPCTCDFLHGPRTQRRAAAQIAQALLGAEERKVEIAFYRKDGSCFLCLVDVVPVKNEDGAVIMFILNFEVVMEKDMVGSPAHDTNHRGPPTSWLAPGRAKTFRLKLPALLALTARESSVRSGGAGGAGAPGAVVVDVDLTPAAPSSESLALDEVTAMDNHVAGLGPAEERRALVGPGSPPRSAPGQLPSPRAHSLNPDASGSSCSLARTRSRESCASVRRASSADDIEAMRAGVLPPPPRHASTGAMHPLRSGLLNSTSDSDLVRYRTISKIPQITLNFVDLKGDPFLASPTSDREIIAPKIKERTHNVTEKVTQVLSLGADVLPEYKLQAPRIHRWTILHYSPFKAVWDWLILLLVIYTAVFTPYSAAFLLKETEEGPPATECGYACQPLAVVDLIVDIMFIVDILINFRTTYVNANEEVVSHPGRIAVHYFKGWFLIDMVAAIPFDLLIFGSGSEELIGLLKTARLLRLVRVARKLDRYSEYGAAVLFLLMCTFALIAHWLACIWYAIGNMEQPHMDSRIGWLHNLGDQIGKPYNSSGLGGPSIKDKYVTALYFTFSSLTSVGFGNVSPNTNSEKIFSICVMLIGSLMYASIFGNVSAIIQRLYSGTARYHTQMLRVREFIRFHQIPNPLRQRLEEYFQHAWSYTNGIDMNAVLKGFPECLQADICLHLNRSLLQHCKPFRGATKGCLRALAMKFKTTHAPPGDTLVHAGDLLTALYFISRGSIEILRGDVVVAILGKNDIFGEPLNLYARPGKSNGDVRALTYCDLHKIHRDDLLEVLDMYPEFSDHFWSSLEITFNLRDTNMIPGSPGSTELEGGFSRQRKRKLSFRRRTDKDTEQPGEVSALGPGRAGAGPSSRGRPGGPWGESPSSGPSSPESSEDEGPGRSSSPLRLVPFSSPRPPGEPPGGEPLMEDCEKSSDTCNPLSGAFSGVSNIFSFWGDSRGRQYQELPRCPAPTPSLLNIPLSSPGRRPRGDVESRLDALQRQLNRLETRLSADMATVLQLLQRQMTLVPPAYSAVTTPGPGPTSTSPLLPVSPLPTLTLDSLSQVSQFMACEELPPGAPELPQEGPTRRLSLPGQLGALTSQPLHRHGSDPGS

## NC(=O)CCNC(=O)c1ccccc1S [MDH-1-38, N-(3-amino-3-oxopropyl)-2-mercaptobenzamide]
HIV-1 protease
  EC50: > 100 µM
[1]; Human immunodeficiency virus 1, read-out: Mean EC50 ± SD, AZT- and NNRTI-resistant, RT 4xAZT/L100I
  EC50: 3.59 ± 1.25 µM
[1]; Human immunodeficiency virus 1, read-out: Mean EC50 ± SD, AZT- and NNRTI-resistant, RT 4xAZT/Y181C
  EC50: 4.87 ± 0.22 µM
[1]; Human immunodeficiency virus 1, read-out: Mean EC50 ± SD, AZT-resistant, RT 4xAZT (D67N/K70R/T215Y/K219Q)
  EC50: 3.31 ± 2.2 µM
[1]; Human immunodeficiency virus 1, read-out: Mean EC50 ± SD, Atazanavir-resistant, PR I50L
  EC50: 0.82 ± 0.37 µM
[1]; Human immunodeficiency virus 1, read-out: Mean EC50 ± SD, Didanosine-resistant, RT L74V
  EC50: 3.93 ± 2.33 µM
[1]; Human immunodeficiency virus 1, read-out: Mean EC50 ± SD, Enfuviritide-resistant, Env V38A/N126K
  EC50: 7.09 ± 0.03 µM
[1]; Human immunodeficiency virus 1, read-out: Mean EC50 ± SD, Indinavir-, Ritonavir-resistant, PR I84V
  EC50: 2.54 ± 0.93 µM
[1]; Human immunodeficiency virus 1, read-out: Mean EC50 ± SD, Indinavir-, Ritonavir-resistant, PR V82A
  EC50: 10.3 ± 5.34 µM
[1]; Human immunodeficiency virus 1, read-out: Mean EC50 ± SD, Indinavir-, Ritonavir-resistant, PR V82F/I84V
  EC50: 4.1 ± 0.47 µM
[1]; Human immunodeficiency virus 1, read-out: Mean EC50 ± SD, Lamivudine-resistant, RT M184V
  EC50: 2.7 ± 1.52 µM
[1]; Human immunodeficiency virus 1, read-out: Mean EC50 ± SD, NNRTI-resistant, RT K103N/Y181C
  EC50: 8.03 ± 1.45 µM
[1]; Human immunodeficiency virus 1, read-out: Mean EC50 ± SD, NNRTI-resistant, RT K103N
  EC50: 3.97 ± 1.31 µM
[1]; Human immunodeficiency virus 1, read-out: Mean EC50 ± SD, NNRTI-resistant, RT L100I
  EC50: 1.22 ± 0.01 µM
[1]; Human immunodeficiency virus 1, read-out: Mean EC50 ± SD, NNRTI-resistant, RT V106A
  EC50: 2.74 ± 2.17 µM
[1]; Human immunodeficiency virus 1, read-out: Mean EC50 ± SD, NNRTI-resistant, RT V108I
  EC50: 3.84 ± 1.6 µM
[1]; Human immunodeficiency virus 1, read-out: Mean EC50 ± SD, NNRTI-resistant, RT V179D
  EC50: 3.57 ± 1.81 µM
[1]; Human immunodeficiency virus 1, read-out: Mean EC50 ± SD, NNRTI-resistant, RT Y181C
  EC50: 3.99 ± 1.59 µM
[1]; Human immunodeficiency virus 1, read-out: Mean EC50 ± SD, NNRTI-resistant, RT Y188C
  EC50: 3.37 ± 2.15 µM
[1]; Human immunodeficiency virus 1, read-out: Mean EC50 ± SD, Raltegravir-resistant, IN Q148H/G140S
  EC50: 3.39 ± 2.15 µM
[1]; Human immunodeficiency virus 1, read-out: Mean EC50 ± SD, Saquinavir-resistant, PR G48V/L90M
  EC50: 1 ± 0.34 µM
[1]; Human immunodeficiency virus 1, read-out: Mean EC50 ± SD, Tenofovir-resistant, RT K65R
  EC50: 4.29 ± 0.64 µM
[2]
  EC50: 44.4 ± 7.21 µM
MT-4 cells
  non-toxic up to high test concentration: > 100 µM
hERG
  hERG test for cardiotoxicity: negative
[3]
  change in antiviral activity with serum protein additives: no significant change in antiviral activity
HIVIIIB; Passage 1, 2 μM
  RT: 22 cpm
  TCID50/mL: 0 TCID50/mL
  p24: 619 pg/mL
HIVIIIB; Passage 2, 2 μM
  RT: 185 cpm
  TCID50/mL: 2.46 × 10^5 TCID50/mL
  p24: 28,255 pg/mL
HIVIIIB; Passage 3, 2 μM
  RT: 2820 cpm
  TCID50/mL: 2.41 × 10^4 TCID50/mL
  p24: 394,996 pg/mL
[4]
  antiviral activity: failed to show any activity
HIV-1IIIB [5]; in the presence of 50% human AB serum
  fold decrease in potency: ~4.5 fold
HIV-1IIIB [5]; in the presence of HSA (10 mg/mL)
  fold decrease in potency: 4.5 fold
HIV-1 integrase
  EC50: > 100 µM
HIV strain 92US727; Passage 1, 3.25 μM
  RT: 216 cpm
  TCID50/mL: 3.75 × 10^2 TCID50/mL
  p24: 816 pg/mL
HIV strain 92US727; Passage 2, 3.25 μM
  RT: 730 cpm
  TCID50/mL: 4.90 × 10^3 TCID50/mL
  p24: 2642 pg/mL
HIV strain 92US727; Passage 3, 3.25 μM
  RT: 11,080 cpm
  TCID50/mL: 2.17 × 10^4 TCID50/mL
  p24: 55,429 pg/mL
Cytochrome P450 enzymes
  inhibition of cytochrome P450 enzymes: neither NS1040 nor MDH-1-38 had significant inhibitory activity
In vitro
  CC50: > 231 µM
[6]; read-out: PBMC/HIV-1 EC50 ± SD, Multi-drug resistant AD. MDR
  EC50: 10.6 ± 6.95 µM
[6]; read-out: PBMC/HIV-1 EC50 ± SD, Multi-drug resistant MDR769
  EC50: 3.5 ± 1.45 µM
[6]; read-out: PBMC/HIV-1 EC50 ± SD, NNRTI-resistant A17R
  EC50: 11.4 ± 8.47 µM
[6]; read-out: PBMC/HIV-1 EC50 ± SD, NNRTI-resistant N119
  EC50: 2.58 ± 2.52 µM
[6]; read-out: PBMC/HIV-1 EC50 ± SD, PI-resistant 144-44
  EC50: 9.78 ± 8.23 µM
[6]; read-out: PBMC/HIV-1 EC50 ± SD, PI-resistant 1002-60
  EC50: 2.04 ± 1.03 µM
[6]; read-out: PBMC/HIV-1 EC50 ± SD, PI-resistant 1022-48
  EC50: 0.98 ± 0.64 µM
[6]; read-out: PBMC/HIV-1 EC50 ± SD, PI-resistant 1026-60
  EC50: 2.67 ± 0.4 µM
[6]; read-out: PBMC/HIV-1 EC50 ± SD, PI-resistant 1064-52
  EC50: 3.06 ± 0.28 µM
[6]; read-out: PBMC/HIV-1 EC50 ± SD, Wild Type 92US727
  EC50: 3.32 ± 1.95 µM
[7]; in combination with amprenavir
  mean synergy volume: 101 ± 61 μM^2%
[7]; in combination with dolutegravir
  mean synergy volume: 95.7 ± 44.3 μM^2%
[7]; in combination with enfuviritide
  mean synergy volume: 80.8 ± 32.9 μM^2%
[7]; in combination with lopinavir
  mean synergy volume: 108 ± 64.5 μM^2%
[7]; in combination with nelfinavir
  mean synergy volume: 498 ± 288 μM^2%
[7]; in combination with ritonavir
  mean synergy volume: 282 ± 111 μM^2%
[8]
  EC50: 83.3 ± 26.4 µM
HIV-1IIIB [9]
  selection of resistant virus: did not result in resistance
Pharmacokinetics in rats
  bioavailability: 64%
Wild type HIV-1 RT
  EC50: > 100 µM
